Sampled rows, rich in hits. Any-hit rate of the full collection: about 2.7%.
OXTR potentiate: potentiators of human oxytocin receptor; CHO-OTR cells, Fluo-8 calcium fluorescence, potentiator mode; 0% = oxytocin EC15, 100% = EC100; activation, % at 3 µM; actives 0.061% (n = 320,000);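 active = activation above that plate's cutoff, the mean activation of tested compounds plus 3 SD, cut at about 6.6% in these data, passing the limit was not always enough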
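Measured by – Fluo-8 calcium dye fluorescence · Test system – human OTR in CHO cells · Dosing – one concentration, 3.0 µM compound · Controls – EC15 oxytocin alone as 0%, 75 nM oxytocin as 100% · Evaluation – normalized max/min fluorescence ratio, % activation · Timing – 6 min pre-incubation, 100 s read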
OX1R antag-1: blocks the human orexin 1 receptor; actives 1.8% (n = 330,000); AID 485270; O43613; OX1R-expressing cells, FRET antagonist read-out; inhibition, % at 6.6 µM; in the data active = inhibition mostly above about 38%, no sharp cut-off; inactive = mostly below about 40%
Target sequence (O43613 whole entry, looked up): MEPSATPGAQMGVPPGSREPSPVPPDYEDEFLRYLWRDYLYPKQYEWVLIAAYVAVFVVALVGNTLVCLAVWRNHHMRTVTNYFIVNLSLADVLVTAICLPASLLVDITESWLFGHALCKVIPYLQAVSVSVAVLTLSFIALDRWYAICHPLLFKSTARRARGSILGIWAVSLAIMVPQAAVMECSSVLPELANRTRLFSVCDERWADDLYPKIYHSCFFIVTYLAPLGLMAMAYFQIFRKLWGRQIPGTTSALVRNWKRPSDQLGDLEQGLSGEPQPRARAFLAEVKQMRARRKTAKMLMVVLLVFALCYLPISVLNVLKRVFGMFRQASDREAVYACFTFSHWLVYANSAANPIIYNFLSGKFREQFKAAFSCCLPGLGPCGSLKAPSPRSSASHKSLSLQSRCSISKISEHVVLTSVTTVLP
V1aR counter: activates human V1a receptor in oxytocin agonist counter-screen | CHO-V1R cells, Fluo-8 calcium fluorescence, agonist mode; 0% DMSO, 100% 3 nM vasopressin | activation, % at 3 µM | actives 0.25% (n = 320,000);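 active = activation above the mean activation of all tested compounds plus 3 SD, per screening run, cut at about 20% in these data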;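 also: signal is peak over basal fluorescence ratio across a 100 second FLIPR read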
OXTR agonist: human OXTR agonism; AID 2435; P30559; CHO-OTR cells, Fluo-8 calcium fluorescence; normalized: DMSO 0%, oxytocin 100%; actives 0.32% (n = 320,000); activation, % at 3 µM;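 active = activation above the mean of all tested compounds plus 3 SD, cutoff set per screening run, cut at about 20% in these data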;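 also: peak over basal fluorescence ratio from a 100 s FLIPR kinetic read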
OX1R antag-2: antagonists of human orexin 1 receptor | O43613 | CHO/OX1R cells, Fluo-8 calcium fluorescence, orexin A | inhibition, % at 5 µM | actives 0.43% (n = 330,000) | AID 434989;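 active = inhibition above its plate's threshold, mean inhibition of all tested compounds on the plate plus 3 SD, cut at about 37% in these data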
CHO parental Ca: counter-screen for OX1R antagonists: effect in parental CHO cells | parental CHO-K1, ATP-induced calcium, Fluo-8 fluorescence | inhibition, % at 5.6 µM | actives 0.63% (n = 330,000);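 active = inhibition above that plate's mean sample inhibition plus 3 SD, cut at about 26% in these data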
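Material: Parental CHO cells | Reagent: ATP | Compound dosing: Single nominal dose of 5.6 µM per compound | Detection: Intracellular calcium via Fluo-8 no-wash fluorescent dye | Read-out: % inhibition of ATP-induced calcium mobilization | Benchmarks: Low control ATP plus DMSO, high control DMSO only | Replicates: Singlicate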
OX1R HTRF confirm: OX1R (human) antagonism, HTRF confirmed | shares compounds with OX1R antag-1 | actives 49% (n = 1,800) | inhibition, % at 6.6 µM | AID 492964 | OX1R-expressing cells, HTRF antagonist assay; in the data active = inhibition above about 55%;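 also: CHO cells expressing OX1R stimulated with orexin A at about EC80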
CHO-K1 HTRF cnt: signal in parental CHO-K1 cells, OX1R antagonist counter-screen; shares compounds with OX1R antag-1; HTRF counterscreen; inhibition, % at 6.6 µM; actives 48% (n = 1,800); in the data active = inhibition above about 17%
A number is an active result; n = inactive; x = no result given.

SMILES	OXTR potentiate	OX1R antag-1	V1aR counter	OXTR agonist	OX1R antag-2	CHO parental Ca	OX1R HTRF confirm	CHO-K1 HTRF cnt
Cc1ccc(OCCNC(=O)c2cccc(S(=O)(=O)N3CCN(C)CC3)c2)cc1	n	n	n	n	n	n	x	x
COc1ccc(CCNC(=O)c2cc(=O)c3cc(C)ccc3o2)cc1OC	n	n	n	n	n	n	x	x
Cn1ccnc1Sc1ccc(C(N)=O)cc1[N+](=O)[O-]	n	93.7	n	n	n	n	n	31.9
COc1ccc2c(c1)O/C(=C\c1sccc1C)C2=O	n	81	n	n	n	n	n	n
CCOC(=O)c1cc2c(=O)n3ccccc3nc2n(CC2CCCO2)c1=NC(C)=O (stereo unspecified)	n	108	n	n	n	n	n	56
CCOC(=O)c1cccc(NC(=O)CCCn2c(=O)c3cccn3c3cccnc32)c1	n	80	n	n	n	n	80	n
CCOC(=O)C1=C(CCl)NC(=O)NC1c1ccc2c(c1)OCO2 (stereo unspecified)	n	n	n	n	n	n	x	x
CCSc1nnc(NC(=O)NC(C)(C(F)(F)F)C(F)(F)F)s1	n	n	n	n	n	n	x	x
CCOC(=O)c1nn(-c2ccccc2C)c(=O)c(C#N)c1C	n	127	n	n	n	n	65	43
COc1ccc(N2C(=O)c3cccc4cccc(c34)C2=O)cc1	n	n	n	n	n	n	x	x
c1ccc2nc3c(nc2c1)[nH]c1ccccc13	n	82	n	n	n	n	72	n
C/C(Cn1nnc([N+](=O)[O-])n1)=N\NC(=O)c1cccc(Cl)c1	n	n	n	n	n	n	x	x
COCCCNc1nc2ccccc2nc1NS(=O)(=O)c1cccc(C)c1	n	n	n	n	n	n	x	x
O=[N+]([O-])c1ccc2c(c1)nc1n2CCN(CC2CCCO2)C1 (stereo unspecified)	n	81	n	n	n	n	n	27
Cn1cnc([N+](=O)[O-])c1Oc1cccc2ccccc12	n	85	n	n	n	n	n	n
O=C(COc1ncnc2cc([N+](=O)[O-])ccc12)NCc1ccc2c(c1)OCO2	n	81	n	n	n	n	n	45
CCOCCCNC(=O)CN1C(=O)/C(=C/c2ccccc2)Sc2ccccc21	n	81	n	n	n	n	87	n
Cc1csc2nc(O)c(C(=O)NC3CCCCC3C)c(=O)n12 (stereo unspecified)	n	n	n	n	n	n	x	x
Cc1ccc(N(Cc2ccccc2F)S(C)(=O)=O)cc1C	n	n	n	n	n	n	x	x
O=C(O)c1ccc([N+](=O)[O-])c2c1C(=O)c1ccccc1C2=O	n	101	n	n	n	n	69	104
Cc1ccc(OCC(=O)NC2CCCC(C)C2C)c([N+](=O)[O-])n1 (stereo unspecified)	n	n	n	n	n	n	x	x
NC(=O)c1cccc2cc3ccccc3cc12	n	77	n	n	n	n	n	n
Cc1cc(/C=C2\SC(=Nc3ccccc3)NC2=O)c(C)n1-c1ccc(S(N)(=O)=O)cc1	n	n	n	n	n	n	x	x
COc1cccc(CC(=S)N2CCOCC2)c1	n	n	n	n	n	n	x	x
CCn1c2ccccc2c2cc(NC(=O)c3cc(C)on3)ccc21	n	88	n	n	n	n	64	n
CCN(CC)c1ccc(C(=O)NNC(=O)C2CSC3(C)CCC(=O)N23)cc1 (stereo unspecified)	n	n	n	n	n	n	x	x
O=C1C(Cl)=C(N2CCC(C(=O)O)CC2)C(=O)c2ccccc21	n	101	n	n	n	n	n	64
NC(=O)C1CCN(C2=C(NS(=O)(=O)c3ccc(Cl)cc3)C(=O)c3ccccc3C2=O)CC1	n	179	n	n	n	n	n	57

Screens as filed in PubChem BioAssay.
